Among the data in ChEMBL document CHEMBL3351508, “Second-generation antibacterial benzimidazole ureas: discovery of a preclinical candidate with reduced metabolic liability” (J Med Chem, 2014) are MIC and AUC/dose values, retold here.

≈ marks a conversion by molar mass, not a printed value.

Data set [1] deals with Enterococcus faecalis. Briefly: Antibacterial activity against Enterococcus faecalis ATCC 29212 by CLSI method. The format is functional. Summed up: (§1)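 Broth microdilution MIC in liquid medium following CLSI methods, with ATCC strains. Each run was accepted only if comparator antibiotics fell within their recommended quality-control ranges for the appropriate ATCC strain.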

In data set [2] the test system is Enterococcus faecium. Briefly: Antibacterial activity against Enterococcus faecium ATCC 49624 by CLSI method. The format is functional. Summed up:
as §1

Data set [3] relates to Staphylococcus aureus. Nature of the data set: Antibacterial activity against Staphylococcus aureus ATCC 29213 by CLSI method. The format is functional. Summed up: as §1
Data set [4] concerns Staphylococcus aureus. Nature of the data set: Antibacterial activity against Staphylococcus aureus ATCC 29213 by CLSI method in presence of human 50% serum. The class given is functional. Summed up: as §1
Data set [5] relates to Streptococcus pneumoniae. Nature of the data set: Antibacterial activity against Streptococcus pneumoniae ATCC 10015 by CLSI method. The format is functional. Summed up: as §1
Data set [6] deals with Rattus norvegicus. Briefly: Dose normalized AUC in rat at 30 mg/kg, po. The note with it: in vivo. The class given is ADME, organism-based. On the set-up: dose 30 mg/kg, route oral.

In general, MIC refers to the lowest concentration that inhibits growth of the organism. In the case of `CCNC(=O)Nc1nc2cc(-c3cnc(C(C)(C)O)nc3)cc([C@@H]3CCCO3)c2[nH]1`, the minimal inhibitory concentration (MIC) turned out to be 1 µg/mL (≈ 2.44 µM) in data set [1]; 2 µg/mL (≈ 4.87 µM) in data set [2]; 1 µg/mL (≈ 2.44 µM) in data set [3]; 2 µg/mL in data set [4]; 0.5 µg/mL (≈ 1.22 µM) in data set [5].

Consider `CCNC(=O)Nc1nc2cc(-c3ccc(C(C)O)nc3)c(F)c(-n3cccn3)c2[nH]1` (stereo not drawn), for which the MIC in data set [1] is 0.125 µg/mL (≈ 0.305 µM); in data set [2], 0.5 µg/mL (≈ 1.22 µM); in data set [3], 0.125 µg/mL (≈ 0.305 µM); in data set [4] it was 3 µg/mL; in data set [5], 0.032 µg/mL (≈ 0.0782 µM).

Turning to `CCNC(=O)Nc1nc2cc(-c3cccnc3)cc(C3CCCO3)c2[nH]1` (racemic), the MIC in data set [1] was 0.25 µg/mL (≈ 0.711 µM); in data set [3], 1 µg/mL (≈ 2.85 µM); in data set [4], 4 µg/mL; in data set [5] it was 0.125 µg/mL (≈ 0.356 µM).

As for `CCNC(=O)Nc1nc2c(-n3cccn3)cc(-c3cccnc3)cc2[nH]1`, the MIC was 0.063 µg/mL (≈ 0.181 µM) in data set [1], 0.25 µg/mL (≈ 0.72 µM) in data set [3], 4 µg/mL in data set [4] and 0.016 µg/mL (≈ 0.0461 µM) in data set [5]. Also, the AUC/dose in data set [6] was found to be 5.7 microg.hr/mL per mg/kg.

Consider `CCNC(=O)Nc1nc2cc(-c3cnc(C(C)(C)O)nc3)c(F)c([C@@H]3CCCO3)c2[nH]1`, for which the MIC in data set [1] turned out to be 0.5 µg/mL (≈ 1.17 µM); in data set [2] it was 2 µg/mL (≈ 4.67 µM); in data set [3] it was 0.5 µg/mL (≈ 1.17 µM); in data set [4], 4 µg/mL; in data set [5] it was 0.25 µg/mL (≈ 0.583 µM).

`COCC(=O)Nc1nc2cc(-c3cncc(F)c3)cc(-c3ncccn3)c2[nH]1`: the minimum inhibitory concentration (MIC) is 0.032 µg/mL (≈ 0.0846 µM) in data set [1]; 0.032 µg/mL (≈ 0.0846 µM) in data set [2]; 0.064 µg/mL (≈ 0.169 µM) in data set [3]; 8 µg/mL in data set [4]; 0.032 µg/mL (≈ 0.0846 µM) in data set [5].

As to `CNCC(=O)Nc1nc2cc(-c3cncc(F)c3)cc(-c3ncccn3)c2[nH]1`, the MIC in data set [1], in data set [2], in data set [3], in data set [4] and in data set [5] was above 8 µg/mL in each case.

On to `NC(=O)Nc1nc2cc(-c3cncc(F)c3)cc(-c3ncccn3)c2[nH]1`, for which the minimum inhibitory concentration (MIC) in data set [3] and in data set [4] was above 8 µg/mL throughout.

For `CCCC(=O)Nc1nc2cc(-c3cncc(F)c3)cc(-c3ncccn3)c2[nH]1`, the MIC in data set [3] and in data set [4] was above 8 µg/mL throughout.

As for `CCNC(=O)Nc1nc2cc(-c3cccnc3)c(F)c(-n3cccn3)c2[nH]1`, the minimum inhibitory concentration (MIC) in data set [1] came to 0.063 µg/mL (≈ 0.172 µM); in data set [3] it was 0.25 µg/mL (≈ 0.684 µM); in data set [4], 2 µg/mL; in data set [5] it was 0.032 µg/mL (≈ 0.0876 µM). This compound also displayed an AUC/dose in data set [6] of 10.8 microg.hr/mL per mg/kg.

For the compound `CCNC(=O)Nc1nc2cc(-c3cnc(C(C)(C)O)nc3)c(F)c(C3CCCO3)c2[nH]1` (racemic), the MIC was found to be 0.125 µg/mL (≈ 0.292 µM) in data set [1]; 0.5 µg/mL (≈ 1.17 µM) in data set [2]; 0.063 µg/mL (≈ 0.147 µM) in data set [3]; 0.5 µg/mL in data set [4]; 0.032 µg/mL (≈ 0.0747 µM) in data set [5].

For the compound `CCNC(=O)Nc1nc2cc(-c3ccn(C)c(=O)c3)cc(C3CCCO3)c2[nH]1` (racemic), the MIC in data set [1] turned out to be 0.25 µg/mL (≈ 0.655 µM); in data set [2] it was 0.25 µg/mL (≈ 0.655 µM); in data set [3], 0.75 µg/mL (≈ 1.97 µM); in data set [4], 0.75 µg/mL; in data set [5] it was 0.016 µg/mL (≈ 0.0419 µM).

Consider `CCNC(=O)Nc1nc2cc(-c3ccc([C@H](O)CC)nc3)c(F)c(-n3cccn3)c2[nH]1`, for which the minimum inhibitory concentration (MIC) in data set [1] amounted to 0.063 µg/mL (≈ 0.149 µM); in data set [2] it was 0.25 µg/mL (≈ 0.59 µM); in data set [3] it was 0.25 µg/mL (≈ 0.59 µM); in data set [4], 4 µg/mL; in data set [5], 0.063 µg/mL (≈ 0.149 µM).

For the compound `CCOC(=O)Nc1nc2cc(-c3cncc(F)c3)cc(-c3ncccn3)c2[nH]1`, the MIC in data set [1] is 0.016 µg/mL (≈ 0.0423 µM); in data set [2], 0.016 µg/mL (≈ 0.0423 µM); in data set [3], 0.016 µg/mL (≈ 0.0423 µM); in data set [4] it was above 8 µg/mL; in data set [5], 0.008 µg/mL (≈ 0.0211 µM).

Turning to `CCNC(=O)Nc1nc2cc(-c3cc(C)n(Cc4ccccn4)c(=O)c3)cc(C3CCCO3)c2[nH]1` (racemic), the MIC in data set [1] stood at 0.125 µg/mL (≈ 0.265 µM); in data set [2], 0.25 µg/mL (≈ 0.529 µM); in data set [3] it was 0.125 µg/mL (≈ 0.265 µM); in data set [4], 0.25 µg/mL; in data set [5] it was 0.008 µg/mL (≈ 0.0169 µM).
